Measured values from ChEMBL document CHEMBL1135544, “Design, synthesis, and biological activity of hybrid compounds between uramustine and DNA minor groove binder distamycin A” (J Med Chem, 2002).

Test system: K562
Assay: In vitro antitumor activity against human chronic myeloid leukemia K562 cell line
Type: functional, cell-based
How it was run: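 K562 cells grown in RPMI 1640 with 10% fetal calf serum and 2 mM glutamine at 37 °C, 5% CO2. Exposed to drug for 1 h at 37 °C in the dark, then centrifuged and washed. Seeded at 10⁴ cells/well, 8 wells per sample, and cultured 4 days. MTT read at 550 nm. IC50 is the dose giving 50% of control OD, mean of at least three experiments.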

Compound	IC50
O=C(O)CCCn1cc(N(CCCl)CCCl)c(=O)[nH]c1=O	> 100 µM
O=C(O)CCCCCCn1cc(N(CCCl)CCCl)c(=O)[nH]c1=O	> 100 µM
Cn1cc(NC(=O)c2cc(NC(=O)c3cc(NC(=O)CCCCCCn4cc(N(CCCl)CCCl)c(=O)[nH]c4=O)cn3C)cn2C)cc1C(=O)NCCC(=N)N	0.07 µM
Cn1cc(NC(=O)c2cc(NC(=O)c3cc(NC(=O)CCCCCn4cc(N(CCCl)CCCl)c(=O)[nH]c4=O)cn3C)cn2C)cc1C(=O)NCCC(=N)N	0.14 µM
Cn1cc(NC(=O)c2cc(NC(=O)c3cc(NC=O)cn3C)cn2C)cc1C(=O)NCCC(=N)N	> 100 µM
Cn1cc(NC(=O)c2cc(NC(=O)c3cc(NC(=O)CCCn4cc(N(CCCl)CCCl)c(=O)[nH]c4=O)cn3C)cn2C)cc1C(=O)NCCC(=N)N	7.26 µM
O=C(O)CCCCn1cc(N(CCCl)CCCl)c(=O)[nH]c1=O	> 100 µM
Cn1cc(NC(=O)c2cc(NC(=O)c3cc(NC(=O)CCCCn4cc(N(CCCl)CCCl)c(=O)[nH]c4=O)cn3C)cn2C)cc1C(=O)NCCC(=N)N	0.11 µM
Cn1cc(NC(=O)c2cc(NC(=O)c3cc(NC(=O)CCn4cc(N(CCCl)CCCl)c(=O)[nH]c4=O)cn3C)cn2C)cc1C(=O)NCCC(=N)N	2.54 µM
Cn1cc(NC(=O)c2cc(NC(=O)c3cc(NC(=O)Cn4cc(N(CCCl)CCCl)c(=O)[nH]c4=O)cn3C)cn2C)cc1C(=O)NCCC(=N)N	4.06 µM
O=C(O)CCCCCn1cc(N(CCCl)CCCl)c(=O)[nH]c1=O	> 100 µM
Oc1ncc(N(CCCl)CCCl)c(O)n1 [URACIL MUSTARD]	5.1 µM
